Only a sample is shown.
Apaf1 activ: human Apaf-1 activation; O14727; Apaf-1 apoptosome caspase-3 activation, DEVD-Rh110 fluorescence; active compounds read low; activity change, negative = activation, % at 20 µM; actives 0.31% (n = 330,000);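 active = activity change at or below -40% at 20 µM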
Target sequence (O14727 whole entry, looked up): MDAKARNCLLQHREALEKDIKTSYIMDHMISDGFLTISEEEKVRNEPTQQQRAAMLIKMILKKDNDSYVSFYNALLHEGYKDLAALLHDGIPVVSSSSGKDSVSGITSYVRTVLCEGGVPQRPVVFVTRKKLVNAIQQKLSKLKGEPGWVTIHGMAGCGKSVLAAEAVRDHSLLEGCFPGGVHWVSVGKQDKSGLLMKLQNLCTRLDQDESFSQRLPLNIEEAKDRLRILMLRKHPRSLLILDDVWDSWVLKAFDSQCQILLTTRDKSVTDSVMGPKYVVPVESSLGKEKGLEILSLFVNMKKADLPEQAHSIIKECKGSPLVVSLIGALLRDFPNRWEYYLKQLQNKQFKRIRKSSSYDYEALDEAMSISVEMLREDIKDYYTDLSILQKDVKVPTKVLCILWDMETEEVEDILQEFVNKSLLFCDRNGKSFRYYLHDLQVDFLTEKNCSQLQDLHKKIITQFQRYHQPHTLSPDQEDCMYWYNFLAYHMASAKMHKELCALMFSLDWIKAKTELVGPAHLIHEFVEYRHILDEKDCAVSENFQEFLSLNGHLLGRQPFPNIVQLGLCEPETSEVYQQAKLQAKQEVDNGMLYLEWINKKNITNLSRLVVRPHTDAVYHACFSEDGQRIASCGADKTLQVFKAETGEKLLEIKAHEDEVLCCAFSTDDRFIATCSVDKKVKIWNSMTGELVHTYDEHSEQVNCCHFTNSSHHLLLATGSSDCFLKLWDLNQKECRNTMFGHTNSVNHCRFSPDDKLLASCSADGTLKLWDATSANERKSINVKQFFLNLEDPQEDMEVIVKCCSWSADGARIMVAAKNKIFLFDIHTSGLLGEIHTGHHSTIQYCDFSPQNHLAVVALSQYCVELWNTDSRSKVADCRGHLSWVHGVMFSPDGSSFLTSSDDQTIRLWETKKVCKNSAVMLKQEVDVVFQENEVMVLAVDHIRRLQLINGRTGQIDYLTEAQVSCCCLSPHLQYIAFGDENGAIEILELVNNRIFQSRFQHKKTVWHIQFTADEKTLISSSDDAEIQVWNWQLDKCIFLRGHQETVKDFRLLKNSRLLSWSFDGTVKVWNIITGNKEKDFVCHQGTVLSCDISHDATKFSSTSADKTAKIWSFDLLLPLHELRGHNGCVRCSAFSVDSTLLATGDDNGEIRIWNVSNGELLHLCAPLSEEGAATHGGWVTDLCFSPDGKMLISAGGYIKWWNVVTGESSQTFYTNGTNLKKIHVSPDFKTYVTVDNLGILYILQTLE
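Schedule: 30 min preincubation, 50 min reaction, room temperature / System: biochemical Apaf-1 apoptosome reconstitution / Medium: 20 mM HEPES pH 7.5 with CHAPS, BSA / Evaluation: Caspase-3 cleavage activity downstream of Apaf-1 activation / Detection: Caspase-3-released Rh110 fluorescence, 540 nm emission, 480 nm excitation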
* marks the source's active call; other numbers are inactive results.

Results for CCc1ccc(NC(=O)[C@H](Cc2c[nH]c3ccccc23)NC(=O)[C@@H]2Cc3ccccc3CN2)cc1 ?
Apaf1 activ: 41.1

Results for O=C(Cc1ccccc1)NC1(O)C(=O)c2ccccc2C1=O ?
Apaf1 activ: 85.4

Results for CN1c2ccccc2C(C)(C)C12C=Nc1c(cc(N3CCOCC3)c3ccccc13)O2 (stereo unspecified) ?
Apaf1 activ: 68.5

How did CN(C)CCCN1c2ccccc2Sc2ccc(C(F)(F)F)cc21 do in these assays?
Apaf1 activ: 42.9

How did Cc1ccccc1N=Cc1cccc(O)c1O do in these assays?
Apaf1 activ: 73.8

What do the screens show for `Nc1ccc2nc(-c3ccccc3)c(-c3ccccc3)nc2c1`?
Apaf1 activ: 64.6

How did C=C(C)C(=O)Nc1ccc2c(c1)OCCOCCOCCO2 do in these assays?
Apaf1 activ: -447.5*

What do the screens show for `CC(=O)Nc1ccc(S(=O)(=O)/N=C2\C(=O)c3ccccc3C([O-])=C2n2cc[n+](-c3ccccn3)c2)cc1`?
Apaf1 activ: 84.2

What do the screens show for `O=C(COC(=O)c1ccccc1Sc1ccc(C(F)(F)F)cc1[N+](=O)[O-])NC(=O)NC1CCCC1`?
Apaf1 activ: 40.4

Results for CC[C@@H](C)[C@@H]1CN([C@@H](C)CN2CCC[C@H]2CN2C(N)=NC[C@@H]2Cc2ccccc2)C(=N)N1CCc1ccc(Cl)c(Cl)c1 ?
Apaf1 activ: 70.7

What do the screens show for `Cc1cc(C)c(C2=CC(c3ccccc3)n3ncnc3N2)cc1C` (stereo unspecified)?
Apaf1 activ: -214.9*

What do the screens show for `COc1ccc(C2=Nn3c(nnc3-c3ccccc3F)SC2)cc1OC1CCCC1`?
Apaf1 activ: 47.3

How did COc1ccc(NS(=O)(=O)c2ccc(C)c(NC(=O)CN3C(=O)NC4(CCCC4)C3=O)c2)cc1 do in these assays?
Apaf1 activ: 82.2

Results for O=C1CCCC2=C1C1(O)C(=O)c3ccccc3C1(O)O2 (stereo unspecified) ?
Apaf1 activ: 92.1

What do the screens show for `CC(CS(=O)(=O)c1ccc2c(c1)NC(=O)CS2)C(=O)NCc1ccccc1Cl` (stereo unspecified)?
Apaf1 activ: -158.0*

Results for Clc1ccc(OCCSc2nnnn2C2CCCCC2)cc1 ?
Apaf1 activ: 65.2

What do the screens show for `Cc1ccc(-c2csc3nc4c5ccccc5c(NCCCN(C)C)nn4c(=O)c23)cc1`?
Apaf1 activ: 41.9

How did C#CCOCCOCCOCCNc1nc(N2CCN(C(=O)CCCCCCCCCCNC(=O)[C@H]([C@@H](C)CC)n3cc(CCCCN=C(N)N)nn3)CC2)nc(N2CCN(C(=O)CCCCCCCCCCNC(=O)[C@H](CO)n3cc(CCCCCN)nn3)CC2)n1 do in these assays?
Apaf1 activ: 85.1

Results for O=C(NC(Cc1ccc2c(c1)OCO2)C(=O)NC(Cc1ccccc1)C(=O)O)c1ccccc1 (stereo unspecified) ?
Apaf1 activ: -41.7*

How did O=C(Nc1ccccc1N1CCCC1)C1CCN(S(=O)(=O)c2cccc(C(F)(F)F)c2)CC1 do in these assays?
Apaf1 activ: 41.8

Results for O=C1C=C(N2CCOCC2)c2ccccc2C1=O ?
Apaf1 activ: 98.2

What do the screens show for `COc1cccc(C(c2c(C)[nH]n(-c3ccccc3)c2=O)c2c(C)[nH]n(-c3ccccc3)c2=O)c1OC`?
Apaf1 activ: 96.8

Results for CCOc1cc(/C=C(\C#N)C(=O)Nc2cccc(C(=O)O)c2)ccc1OCc1ccc(Br)cc1 ?
Apaf1 activ: -118.8*

Results for CCCCCCSc1ccc(-c2nc3cc(C)ccn3c2NC2CCCCC2)cc1 ?
Apaf1 activ: 46.6

Results for CCC[C@@H](CN1CCC[C@H]1CN1C(N)=NC[C@H]1C(C)C)N1C[C@@H](Cc2ccccc2)N(CCCC2CCCC2)C1=N ?
Apaf1 activ: 45.6

How did COc1ccccc1-c1oc2ccccc2c1C#CC1(N)CCCCC1 do in these assays?
Apaf1 activ: 68.1

How did COc1ccc(/C=C2/C(=O)N(c3ccccc3)N=C2C)cc1Br do in these assays?
Apaf1 activ: 86.9

What do the screens show for `CCc1cc(CNC(=O)c2ccc(OC3CCN(CCc4ccccc4)CC3)cc2)on1`?
Apaf1 activ: -41.4*

How did CCOC(=O)c1c2c(n(C)c1C)C(=O)C(=O)c1ccc(Br)cc1-2 do in these assays?
Apaf1 activ: 95.6

What do the screens show for `COc1ccc(NC(=O)CN2C(=O)S/C(=C/c3cccn3-c3ccc(C(=O)O)cc3)C2=O)cc1`?
Apaf1 activ: -239.7*

Results for CC(=O)Nc1ccc2nc3ccccc3nc2c1 ?
Apaf1 activ: 49.8

What do the screens show for `N#CC(c1nc2ccccc2nc1N1CCCC1)S(=O)(=O)c1ccccc1` (stereo unspecified)?
Apaf1 activ: 63.8

How did Cn1ccc2cc3c(cc21)CCN3C(=O)Nc1cccnc1 do in these assays?
Apaf1 activ: 66.0

What do the screens show for `CCOC(=O)C1CCCN(C(=O)c2cccc(S(=O)(=O)N(C)c3c(C)n(C)n(-c4ccccc4)c3=O)c2)C1` (stereo unspecified)?
Apaf1 activ: 49.1

What do the screens show for `CCOc1ccc(NC(=O)CCS(=O)(=O)c2ccc(Br)cc2)cc1`?
Apaf1 activ: -109.0*

Results for COc1ccc(C2(c3ccc(OC)cc3)NC(=O)N(CC(=O)N(C)C)C2=O)cc1 ?
Apaf1 activ: -130.8*

What do the screens show for `Cc1ccc(S(=O)(=O)C(C#N)c2nc3ccccc3nc2N2CCCC2)cc1` (stereo unspecified)?
Apaf1 activ: 77.2

How did N#C/C(=C/c1ccc(OCc2ccc(C(=O)O)cc2)c(Br)c1)c1cccc(F)c1 do in these assays?
Apaf1 activ: -335.2*

Results for CCN(CC(=O)Nc1ccccc1OC)C(=O)c1ccccc1Sc1ccccc1C#N ?
Apaf1 activ: 58.3

What do the screens show for `CCn1c2ccccc2c2nnc(SCC(=O)c3c(N)n(C)c(=O)n(C)c3=O)nc21`?
Apaf1 activ: 54.0

How did CC1=NN(c2ccccc2)C(=O)/C1=C/c1ccc(-c2ccc(C)c(C(=O)O)c2)o1 do in these assays?
Apaf1 activ: 68.2

Results for CCOC(=O)N1CCN(C2=C(NS(=O)(=O)c3ccc(NC(C)=O)cc3)C(=O)c3ccccc3C2=O)CC1 ?
Apaf1 activ: 83.3

How did Cc1cccc(C)c1NC(=O)CN(C)C(=O)c1ccccc1SCC(=O)N1CCCC1 do in these assays?
Apaf1 activ: 42.0

Results for O=S(=O)(Nc1ccc(O)c2ccccc12)c1cccs1 ?
Apaf1 activ: 52.4

How did COc1cccc(-c2[nH]nc3c2C(c2ccsc2)C(C#N)=C(N)O3)c1 (stereo unspecified) do in these assays?
Apaf1 activ: 60.0

What do the screens show for `O=C(O)c1ccc2c3c(ncnc13)-c1ccccc1C2=O`?
Apaf1 activ: 44.0

What do the screens show for `CC1(OC(=O)c2ccc(Cl)nc2)C(=O)C=C2C=C3CCCN3C=C2C1=O` (stereo unspecified)?
Apaf1 activ: 44.2

What do the screens show for `Clc1ccc2nsnc2c1NC1=NCCN1`?
Apaf1 activ: -6.7

How did CCN(CC(=O)Nc1ccc2c(c1)OCCO2)C(=O)/C=C/c1ccc(OC)cc1OC do in these assays?
Apaf1 activ: 64.0

How did c1ccc2c(NCCCN3CCOCC3)c3ccccc3nc2c1 do in these assays?
Apaf1 activ: -62.7*

What do the screens show for `COCCN(C(=O)CSc1nc(N)cc(=O)[nH]1)c1c(N)n(Cc2ccccc2)c(=O)[nH]c1=O`?
Apaf1 activ: 45.3

How did O=c1[nH]nc(-c2ccc(OCc3ccc(Cl)cc3Cl)cc2)o1 do in these assays?
Apaf1 activ: -53.6*

Results for C=C(C)C(=O)Nc1cccc(C2=NOC3(C2)C[C@@H](C(N)=O)N(C(=O)c2ccc(OC)cc2)C3)c1 (stereo partly specified) ?
Apaf1 activ: -339.8*

How did CCOC(=O)c1ccc(Nc2nc(N)c3cc(OC)c(OC)cc3n2)cc1 do in these assays?
Apaf1 activ: 54.2

Results for Cc1ccc(C)c2[nH]c(=O)c(C(c3nnnn3Cc3ccco3)N3CCc4ccccc4C3)cc12 (stereo unspecified) ?
Apaf1 activ: 70.6

What do the screens show for `CN(CCO)c1cc(Sc2nc3ccccc3s2)c2nonc2c1[N+](=O)[O-]`?
Apaf1 activ: 51.8

Source: PubChem BioAssay
